Measured values published in ChEMBL document CHEMBL1221342, “Synthesis and in vitro antitumor activity of new 4,5-dihydropyrazole derivatives” (Bioorg Med Chem, 2010).

Columns and labels:
BT-549 = test: Growth inhibition of human BT549 cells after 48 hrs by SRB assay; assay type: functional; conditions: BT-549, 48 h; for TGI: read-out: pTGI (converted)
Outline: (§1)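 NCI 60-cell-line screen. Cells grown in RPMI1640 with 5% fetal calf serum and 2 mM L-glutamine, with inoculum density set by cell line. Preincubated 24 h, then given compound in DMSO at 10^-4 to 10^-8 M (five 10-fold steps) for 48 h continuous exposure. Growth measured by SRB protein assay. GI50, TGI and LC50 reported as –log molar.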

OVCAR-3 = test: Growth inhibition of human OVCAR-3 cells after 48 hrs by SRB assay; assay type: functional; conditions: OVCAR-3, 48 h; for TGI: read-out: pTGI (converted); outline: as §1
PC-3 = test: Growth inhibition of human PC3 cells after 48 hrs by SRB assay; assay type: functional; conditions: PC-3, 48 h; for TGI: read-out: pTGI (converted); outline: as §1
A498 = test: Growth inhibition of human A498 cells after 48 hrs by SRB assay; assay type: functional; conditions: A498, 48 h; for TGI: read-out: pTGI (converted); outline: as §1
KM12 = test: Growth inhibition of human KM12 cells after 48 hrs by SRB assay; assay type: functional; conditions: KM12, 48 h; for TGI: read-out: pTGI (converted); outline: as §1
MOLT-4 = test: Growth inhibition of human MOLT4 cells after 48 hrs by SRB assay; assay type: functional; conditions: MOLT-4, 48 h; for TGI: read-out: pTGI (converted); outline: as §1
[1] = Growth inhibition of human […] cells after 48 hrs by SRB assay; assay type: functional; conditions: for TGI: read-out: pTGI (converted); outline: as §1
TK-10 = test: Growth inhibition of human TK10 cells after 48 hrs by SRB assay; assay type: functional; conditions: TK-10, 48 h; for TGI: read-out: pTGI (converted); outline: as §1
RXF 393 = test: Growth inhibition of human RXF393 cells after 48 hrs by SRB assay; assay type: functional; conditions: RXF 393, 48 h; outline: as §1
MCF7 = test: Growth inhibition of human MCF7 cells after 48 hrs by SRB assay; assay type: functional; conditions: MCF7, 48 h; for TGI: read-out: pTGI (converted); outline: as §1
COLO 205 = test: Growth inhibition of human COLO205 cells after 48 hrs by SRB assay; assay type: functional; conditions: COLO 205, 48 h; for TGI: read-out: pTGI (converted); outline: as §1
CCRF-CEM = test: Growth inhibition of human CCRF-CEM cells after 48 hrs by SRB assay; assay type: functional; conditions: for TGI: read-out: pTGI (converted); outline: as §1
[2] = Inhibition of tubulin polymerization
Outline: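 Tubulin (3 mg/mL HTS) in G-PEM buffer plus 5% glycerol, prepared at 4 °C, incubated at 37 °C with or without compound. Polymerization followed by A340 over 60 min. Polymer taken as the AUC, with untreated control AUC set to 100%. IC50 derived by non-linear regression.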

SK-MEL-2 = test: Growth inhibition of human SK-MEL-2 cells after 48 hrs by SRB assay; assay type: functional; conditions: SK-MEL-2, 48 h; for TGI: read-out: pTGI (converted); outline: as §1
MDA-MB-468 = test: Growth inhibition of human MDA-MB-468 cells after 48 hrs by SRB assay; assay type: functional; conditions: MDA-MB-468, 48 h; for TGI: read-out: pTGI (converted); outline: as §1
NCI-H522 = test: Growth inhibition of human NCI-H522 cells after 48 hrs by SRB assay; assay type: functional; conditions: NCI-H522, 48 h; for TGI: read-out: pTGI (converted); outline: as §1

Row | Compound | GI50 (BT-549) | TGI (BT-549) | GI50 (OVCAR-3) | TGI (OVCAR-3) | GI50 (PC-3) | TGI (PC-3) | GI50 (A498) | TGI (A498) | GI50 (KM12) | TGI (KM12) | GI50 (MOLT-4) | TGI (MOLT-4) | GI50 [1] | TGI [1] | GI50 (TK-10) | TGI (TK-10) | GI50 (RXF 393) | GI50 (MCF7) | TGI (MCF7) | GI50 (COLO 205) | also measured
1 | COc1cc(C2=NN(C(C)=O)C(c3cc(OC)c(OC)c(OC)c3)C2)ccc1O (stereo unspecified) | 631 nM | > 100000 nM | 251 nM | 631 nM | 251 nM | > 100000 nM | 251 nM | 3980 nM | 251 nM | > 100000 nM | 398 nM | > 100000 nM | 200 nM | 794 nM | 631 nM | > 100000 nM | 126 nM | 251 nM | > 100000 nM | 251 nM | TGI (COLO 205): 794 nM; GI50 (CCRF-CEM): 316 nM; TGI (CCRF-CEM): 1000 nM; IC50 [2]: 8560 nM; GI50 (SK-MEL-2): 501 nM; TGI (SK-MEL-2): > 100000 nM; GI50 (MDA-MB-468): 251 nM; TGI (MDA-MB-468): 794 nM; GI50 (NCI-H522): 316 nM; TGI (NCI-H522): > 100000 nM
2 | CCN(CC)c1ccc(C2=NN(C(C)=O)C(c3cc(OC)c(OC)c(OC)c3)C2)cc1 (stereo unspecified) | 631 nM | 5010 nM | 398 nM | 10000 nM | 316 nM | 12600 nM | 316 nM | 2510 nM | 316 nM | 12600 nM | 251 nM | 3160 nM | 158 nM | 501 nM | 398 nM | 20000 nM | 398 nM | 316 nM | 10000 nM | 316 nM | TGI (RXF 393; read-out: pTGI (converted)): 2510 nM; TGI (COLO 205): 1260 nM; GI50 (CCRF-CEM): 316 nM; TGI (CCRF-CEM): 1000 nM; IC50 [2]: 8090 nM; GI50 (SK-MEL-2): 501 nM; TGI (SK-MEL-2): 39800 nM; GI50 (MDA-MB-468): 251 nM; TGI (MDA-MB-468): 631 nM; GI50 (NCI-H522): 398 nM; TGI (NCI-H522): 631 nM
